Measured values published in ChEMBL document CHEMBL1649302, “New small-molecule inhibitor class targeting human immunodeficiency virus type 1 virion maturation” (Antimicrob Agents Chemother, 2009).
Calls of active or inactive are those of the source. The rule behind the calls is not given here.

Legend:
[1] = Therapeutic index, ratio of CC50 for human PBMC to EC50 for HIV1 92US072 infected in human PBMC; conditions: read-out: TI
How it was run: (§1)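 PHA-stimulated (4 μg/ml, 48 to 72 h) PBMCs pooled from at least two seronegative donors, kept with 20 U/ml IL-2, plated at 5 × 10⁴ cells/well. Infected with clinical isolate (final MOI ≅0.1) alongside nine compound concentrations in triplicate wells, 7 days. Supernatant reverse transcriptase activity measured. TI is mean PBMC CC50 divided by mean EC50.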

[2] = test system: Human immunodeficiency virus 1; assay: Antiviral activity HIV1 92BR004 infected in human PBMC after 7 days by scintillation counting; assay type: functional, organism-based; conditions: Human immunodeficiency virus 1, 92BR004, 168 h
How it was run: (§2)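 PBMCs came from buffy coats pooled from 3–4 seronegative donors, were PHA-stimulated (1.5 μg/ml, 3 days) and frozen. Thawed cells were infected 1 h at 37°C with virus input set by TCID50, then pelleted and resuspended in IL-2 (10 ng/ml). They were plated at 4 × 10⁵ cells/ml onto compounds for 7 days at 37°C. Supernatant RT activity was measured by Quan-T-RT scintillation assay.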

[3] = Therapeutic index, ratio of CC50 for human PBMC to EC50 for HIV1 92BR004 infected in human PBMC; conditions: read-out: TI
How it was run: (§3)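 TI was the mean PBMC CC50 divided by the mean EC50 from the 7-day PBMC reverse transcriptase assay.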

[4] = test system: Human immunodeficiency virus 1; assay: Antiviral activity HIV1 92US660 infected in human PBMC after 7 days by scintillation counting; assay type: functional, organism-based; conditions: Human immunodeficiency virus 1, 92US660, 168 h
How it was run: (§4)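 Fresh PBMCs from HIV/HBV-seronegative donors were PHA-stimulated (4 μg/ml, 48–72 h) and kept with IL-2 (20 U/ml), with at least two donors pooled. Cells were seeded at 5 × 10⁴/well and infected (final MOI ≅0.1) with nine compound concentrations in triplicate wells. After 7 days, reverse transcriptase activity was measured in cell-free supernatant.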

[5] = Cytotoxicity against human MT2 cells after 6 days by XTT assay; assay type: cell-based
How it was run: (§5)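 Uninfected cells were incubated with half-log compound dilutions for 6 days, then given XTT/PMS for 4 h and read at 450 nm. CC50 was the concentration reducing formazan to 50% of uninfected, compound-free cells. Values are means ± SD from 3–5 experiments or individual values.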

[6] = Therapeutic index, ratio of CC50 for human PBMC to EC50 for HIV1 WEJO infected in human PBMC; conditions: read-out: TI; how it was run: as §1
[7] = test system: Human immunodeficiency virus 1; assay: Antiviral activity HIV1 92US076 infected in human PBMC after 7 days by scintillation counting; assay type: functional, organism-based; conditions: Human immunodeficiency virus 1, 92US076, 168 h; how it was run: as §4
[8] = test system: Human immunodeficiency virus 1; assay: Antiviral activity HIV1 92BR026 infected in human PBMC after 7 days by scintillation counting; assay type: functional, organism-based; conditions: Human immunodeficiency virus 1, 92BR026, 168 h
[9] = Cytotoxicity against human CEM-SS cells after 6 days by XTT assay; assay type: cell-based; how it was run: as §5
[10] = Therapeutic index, ratio of CC50 for human PBMC to EC50 for HIV1 91US056 infected in human PBMC; conditions: read-out: TI; how it was run: as §3
[11] = Therapeutic index, ratio of CC50 for human PBMC to EC50 for HIV1 93BR029 infected in human PBMC; conditions: read-out: TI
How it was run: (§6)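 Frozen PHA-stimulated (1.5 μg/ml, 3 days) buffy-coat PBMCs pooled from three or four seronegative donors. Infected with a TCID50-based virus input per 10⁶ cells for 1 h at 37°C, then pelleted and resuspended in 10 ng/ml IL-2. Plated at 4 × 10⁵ cells/ml on compound dilutions for 7 days at 37°C. Supernatant RT measured by Quan-T-RT. TI is mean CC50 divided by mean EC50.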

[12] = test system: Human immunodeficiency virus 1; assay: Antiviral activity against wild type HIV1 infected in human HeLa cells assessed as decrease in viral infection after 72 hrs by beta-galactosidase reporter gene assay; assay type: functional, organism-based; conditions: Human immunodeficiency virus 1, HeLa
How it was run: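 HeLa CD4 LTR/β-Gal cells (1 × 10⁴/well, DMEM + 10% FBS) were pretreated with half-log compound dilutions. They were then infected at MOI 0.03 with single-cycle NL4-3 ΔEnv reporter virus pseudotyped with envelope from HEK 293 cotransfection. EC50 was the concentration halving β-galactosidase activity versus infected untreated cells. Values are mean ± SD or representative of three experiments.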

[13] = test system: Human immunodeficiency virus 1; assay: Antiviral activity HIV1 CMU06 infected in human PBMC after 7 days by scintillation counting; assay type: functional, organism-based; conditions: Human immunodeficiency virus 1, CMU06, 168 h; how it was run: as §2
[14] = test system: Human immunodeficiency virus 1; assay: Antiviral activity against HIV1 assessed as inhibition of virion maturation-associated CA/SP1 processing at 2 times EC90; assay type: functional, organism-based
[15] = Therapeutic index, ratio of CC50 for human PBMC to EC50 for HIV1 92BR026 infected in human PBMC; conditions: read-out: TI
[16] = Therapeutic index, ratio of CC50 for human PBMC to EC50 for HIV1 92TH026 infected in human PBMC; conditions: read-out: TI; how it was run: as §1
[17] = Therapeutic index, ratio of CC50 for human PBMC to EC50 for HIV1 98IN022 infected in human PBMC; conditions: read-out: TI; how it was run: as §6
[18] = test system: Human immunodeficiency virus 1; assay: Antiviral activity against HIV1 harboring spacer peptide A1V mutant protein infected in human HeLa cells assessed as decrease in viral infection after […] by beta-galactosidase reporter gene assay; assay type: functional, organism-based; conditions: Human immunodeficiency virus 1, HeLa
How it was run: (§7)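 MT-2 cells were infected for 2 h with wild-type NL4-3 or recombinant NL4-3 carrying CA I201V or SP1 A1V. They were then cocultured with HeLa CD4 LTR/beta-Gal indicator cells in serially diluted compound. Beta-gal reporter was read after 4 days. EC50s are means ± SD of 3–6 experiments. Fold change is mutant EC50 divided by wild-type EC50.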

[19] = test system: Human immunodeficiency virus 1; assay: Antiviral activity HIV1 91US056 infected in human PBMC after 7 days by scintillation counting; assay type: functional, organism-based; conditions: Human immunodeficiency virus 1, 91US056, 168 h; how it was run: as §4
[20] = test system: Human immunodeficiency virus 1; assay: Antiviral activity HIV1 92RW009 infected in human PBMC after 7 days by scintillation counting; assay type: functional, organism-based; conditions: Human immunodeficiency virus 1, 92RW009, 168 h; how it was run: as §2
[21] = Therapeutic index, ratio of CC50 for human PBMC to EC50 for HIV1 93BR023 infected in human PBMC; conditions: read-out: TI; how it was run: as §1
[22] = test system: Human immunodeficiency virus 1; assay: Antiviral activity against HIV1 3B infected in human MT2 cells assessed as protection against virus-induced cytopathogenicity after 6 days by XTT assay; assay type: functional, organism-based; conditions: Human immunodeficiency virus 1, 3B, MT2, 144 h
How it was run: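 Host cells were infected with NL4-3 or IIIB (MOI 0.08) or RF (MOI 0.025–0.819) and seeded at 2 × 10⁴/well onto half-log compound dilutions. After 6 days, XTT/PMS was added for 4 h and formazan was read at 450 nm. EC50 was the concentration giving 50% of the formazan of uninfected, compound-free cells.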

[23] = Therapeutic index, ratio of CC50 for human PBMC to EC50 for HIV1 91US005 infected in human PBMC; conditions: read-out: TI; how it was run: as §3
[24] = test system: Human immunodeficiency virus 1; assay: Antiviral activity HIV1 98IN022 infected in human PBMC after 7 days by scintillation counting; assay type: functional, organism-based; conditions: Human immunodeficiency virus 1, 98IN022, 168 h; how it was run: as §2
[25] = test system: Human immunodeficiency virus 1; assay: Selectivity ratio of EC50 for HIV1 harboring capsid I201V mutant protein infected in human HeLa cells to EC50 for wild type HIV1 infected in human HeLa cells; assay type: functional; how it was run: as §7

CC(C)(C)c1ccc(C(Cn2cccc(C(F)(F)F)c2=O)NC2Cc3ccccc3C2)cc1 (stereo not given)
selectivity ratio [1]: 3400
EC50 [2]: 330 nM
selectivity ratio [3]: 52
EC50 [4]: 12000 nM
CC50 at 144 h [5]: 15000 nM
selectivity ratio [6]: 11
EC50 [7]: 7 nM
EC50 [8]: > 17000 nM
CC50 at 144 h [9]: 20000 nM
selectivity ratio [10]: < 1
selectivity ratio [11]: 30
EC50 [12]: 206 nM
EC50 [13]: 1200 nM
inhibition [14]: Active
selectivity ratio [15]: < 1
selectivity ratio [16]: < 1
selectivity ratio [17]: 13
EC50 [18]: > 3200 nM
EC50 [19]: > 17000 nM
EC50 [20]: 1400 nM
selectivity ratio [21]: < 1
EC50 [22]: 17 nM
selectivity ratio [23]: < 1
EC50 [24]: 1300 nM
Ratio EC50 [25]: >49
